PolyA inhibitor: polyadenylation inhibitors in yeast reporter cells, primary screen, luminescence, S. cerevisiae; S. cerevisiae SKY197-pL101 polyadenylation reporter, beta-gal luminescence; efflux-impaired pdr1/pdr3 knockout yeast; score 100 = 6 SD above DMSO; activity score, % at 12 µM; 300,000 compounds, 0.02% hits; AID 1875, 2009;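 active = lowest replicate activity score at least 50, where 100 means six control SD above control mean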;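 note: yeast exposed to compound for 9 h at 30 °C; higher score means more reporter readthrough which indicates perturbed polyadenylation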
L major viab: Leishmania major promastigote growth inhibition, primary screen; Leishmania major promastigotes, resazurin fluorescence viability; 200,000 compounds, 9% hits; AID 1063, 2008; inhibition, % at 10 µM; in the data active = inhibition above about 50%;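 note: promastigotes grown with compound for 44 hours at 28 °C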
NALP3 yeast inh: NALP3 inflammasome inhibitors in reconstituted yeast, primary screen, luminescence, uHTS; 330,000 compounds, 0.39% hits; inhibition, % at 10 µM; Yeast reconstituted NLRP3/ASC/caspase-1, beta-gal luminescence, 24 h;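 active = inhibition of 50% or more; inactive = inhibition below 50%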;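 note: plate controls were induced DMSO wells for no effect and uninduced yeast grown without galactose for full effect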
Calb FLC: C. albicans growth inhibition with fluconazole, primary screen, CaCi-2 strain, Alamar Blue fluorescence | C. albicans CaCi-2 (fluconazole-resistant clinical isolate) + fluconazole, 48 h | growth inhibition, % (test concentration not listed) | 300,000 compounds, 0.57% hits | AID 1979, 2009;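 active = growth inhibition above about 58% in most replicates, limit read from the data, passing the limit was not always enough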;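 note: all wells also contain fluconazole at 8 µg/ml as a sub-toxic cotreatment; 0% = median of DMSO wells and 100% = median of geldanamycin control wells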
NALP1 yeast inh: NALP1 inflammasome inhibitors in reconstituted yeast, colorimetric, S. cerevisiae, triplicate retest; AID 2071, 2009; inhibition, % at 10 µM; S. cerevisiae NALP1/ASC/caspase-1 growth, X-gal OD620, 72 h; 280,000 compounds, 0.61% hits; in the data active = inhibition mostly above about 24%, no sharp cut-off; inactive = mostly below about 32%
T cruzi inh: inhibitors of intracellular T. cruzi growth, primary screen, luminescence, NIH3T3 host cells; T. cruzi beta-gal in NIH3T3, 90 h; inhibition, % (test concentration not listed); 300,000 compounds, 1.4% hits; AID 1885, 2009;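 active = mean inhibition across valid replicates above about 55%, limit read from the data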;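 note: signal also drops with host cell toxicity which is not excluded here; 0% = plate median of DMSO wells and 100% = zero luminescence signal; higher percent means less beta-gal luminescence so fewer parasites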
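Test system: β-gal T. cruzi (Tulahuen C4) inside NIH/3T3 cells / Quantity: 5,000 cells/well / Measured by: luminescence from GalScreen with 0.05% NP40, read after 60 min / Medium: DMEM plus 2% FBS / Measure: parasite load inhibition, % / Reagent: Tulahuen C4 trypomastigotes, 5000/well / Schedule: co-culture of at least 90 h after 3 h attachment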
An asterisk follows results filed as active; · = no result given. The full list was thinned out, with hits kept by preference.

SMILES	PolyA inhibitor	L major viab	NALP3 yeast inh	Calb FLC	NALP1 yeast inh	T cruzi inh
CCOC(=O)C(C)Sc1nc2c(c(-c3cccs3)c1C#N)CCC2 (configuration not stated)	-9.7	54.5*	18.1	-0.5	11.5	26.8
O=C(NCCC(=O)N1CCN(Cc2c(F)cccc2Cl)CC1)c1ccc(Cl)cc1	·	·	8.1	·	·	·
COc1cccc(/C=N/NC(=S)NCCc2ccccc2)c1OC	5.6	·	·	5.4	-7.5	-6.6
CC1(C)CC(=O)c2cn3nc(C(F)(F)F)nc3nc2C1	-4.1	-0.3	-1.2	-11.7	43.4*	-0.8
Cc1cccc(NC(=O)CCC(=O)N/N=C/c2ccco2)c1	-9.6	-6.7	12.7	-5.3	0.4	-33.6
Cc1cc(Br)c(NC(=O)COC(=O)CSc2nnc(-c3ccc(Cl)cc3)o2)c(Br)c1	8.3	52.3*	2.7	-14.1	25.9	-1.5
CCn1c(COc2ccccc2)nnc1SCC(=O)c1cccc([N+](=O)[O-])c1	-12.7	91.4*	9.4	7.4	3.8	24.6
O=C(Nc1nccs1)c1c(O)c2cccc3c2n(c1=O)CCC3	-2.6	96.1*	23.5	2.5	8.8	20.7
O=C(CCn1nc(-c2ccccc2)c2ccccc2c1=O)NCC1CCCO1 (configuration not stated)	-1.0	-5.1	15.5	-4.3	5.8	-1.7
FC(F)(F)c1cccc(N2CCN(CC3CC4C=CC3C4)CC2)c1 (configuration not stated)	7.0	82.0*	8.5	-18.1	8.7	7.1
CC(NC(=O)CCc1nnc(-c2ccccc2)o1)c1ccccc1 (configuration not stated)	9.1	-3.6	-9.5	-4.0	1.2	-1.3
O=C(CCCNC(=O)c1ccc(Cl)cc1)Nc1ccc(S(=O)(=O)Nc2ncccn2)cc1	17.5	·	14.3	-1.1	17.0	6.6
CN(c1ccccc1)S(=O)(=O)c1cccc(NC(=O)CC(C)(C)C)c1	19.0	96.5*	11.0	-8.2	42.3	-0.4
Cc1cccc(C(=O)Nc2scc(CC(C)C)c2C(=O)O)c1	-10.1	-8.6	-13.2	-6.7	14.3	-25.6
CN1CCN(C(c2ccccc2)c2nnnn2Cc2ccccc2)CC1 (configuration not stated)	7.4	-1.5	7.2	-3.1	15.5	33.7
Clc1ccc(OCCCN2CCc3ccccc3C2)c(Br)c1	-6.5	·	37.1	-2.3	2.9	32.4
O=C(Nc1ccccc1N1CCOCC1)c1ccc([N+](=O)[O-])s1	·	·	8.4	·	·	·
COC(=O)c1c[nH]n2c(=O)c(Cl)c(C)nc12	4.3	-3.1	-6.4	5.6	20.0	-20.9
COc1cc(OC)cc(C(=O)NCc2nc(-c3ccccc3)no2)c1	6.5	67.8*	23.5	-20.0	-5.1	8.9
CCOc1ccc(NC(=O)CCC(=O)NNC(=O)COc2ccc(C)cc2Br)cc1	-5.9	·	12.1	-8.8	9.8	3.7
O=C(Nc1nc2ccc(F)cc2s1)c1ccccn1	-24.0	100.2*	30.9	9.5	-5.1	51.9
Cc1ccc(NC(=O)c2cc(N3C(=O)CCC3=O)ccc2N2CCOCC2)cc1	-6.0	14.9	4.5	7.1	-0.9	-27.7
CCCCNC(=S)Nc1ccc2nc3n(c(=O)c2c1)CCCCC3	1.1	51.0*	-6.1	-4.4	-18.2	-4.7
CSc1ncccc1C(=O)OCC(=O)N1CC(=O)Nc2ccccc21	·	·	6.4	·	·	·
Cc1cccc(/C=N/Nc2cc(N3CCOCC3)nc(N3CCOCC3)n2)c1	-4.9	87.4*	30.2	-12.4	14.7	69.1*
CCCOc1cc(C)c(S(=O)(=O)NC2CC(C)(C)NC(C)(C)C2)cc1C	12.8	97.2*	8.4	-0.5	30.7	10.5
